The record followed here is ChEMBL document CHEMBL4304834, “3-Amino-chromanes and Tetrahydroquinolines as Selective 5-HT2B, 5-HT7, or σ1 Receptor Ligands” (ACS Med Chem Lett, 2019).

Activity calls are given as the source filed them. No cut-off for these calls is given here. Bounds are passed on as bounds.

Assay [1] has as its target T1, Histamine H1 receptor (Homo sapiens, UniProt P35367). In words: Displacement of [3H]-Pyrilamine from human recombinant histamine H1 receptor expressed in stable HEK cells after 90 mins by microbeta scintillation counting method. The format is cell-based. In short, it runs like this: (§1)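 Radioligand binding was run by the NIMH Psychoactive Drug Screening Program. Compounds were first screened at 10 μM. Those giving ≥50% binding were taken to full competition curves. Ki is reported as pKi from a sigmoidal curve fit of triplicate measurements in a single experiment; the error is the curve-fit error.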
In general terms: Loss of bound radioactivity is the signal in a displacement assay; it reports binding, not function.

The target of assay [2] is T2, Alpha-1D adrenergic receptor (Homo sapiens, UniProt P25100).
T2 sequence (P25100 whole entry): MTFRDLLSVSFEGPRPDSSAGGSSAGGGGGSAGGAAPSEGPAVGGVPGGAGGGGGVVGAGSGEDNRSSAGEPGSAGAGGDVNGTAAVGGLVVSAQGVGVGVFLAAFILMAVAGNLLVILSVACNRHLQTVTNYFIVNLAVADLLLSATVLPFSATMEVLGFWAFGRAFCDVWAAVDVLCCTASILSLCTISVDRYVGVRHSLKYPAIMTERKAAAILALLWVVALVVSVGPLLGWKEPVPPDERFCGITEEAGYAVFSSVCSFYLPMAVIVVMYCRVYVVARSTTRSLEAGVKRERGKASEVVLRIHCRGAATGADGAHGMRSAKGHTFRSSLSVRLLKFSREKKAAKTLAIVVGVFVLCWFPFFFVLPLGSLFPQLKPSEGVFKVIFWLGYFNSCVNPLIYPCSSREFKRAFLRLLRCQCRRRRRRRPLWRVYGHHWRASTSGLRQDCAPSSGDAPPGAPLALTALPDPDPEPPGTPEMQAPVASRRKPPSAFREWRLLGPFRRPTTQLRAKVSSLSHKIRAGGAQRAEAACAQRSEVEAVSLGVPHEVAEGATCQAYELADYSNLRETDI
In words: Displacement of [3H]-Prazosin from human recombinant adrenergic Alpha1D receptor expressed in cells after 90 mins by microbeta scintillation counting method. The format is cell-based. In a few lines: as §1

The target in assay [3] is 5-hydroxytryptamine receptor 7 (Homo sapiens, UniProt P34969). In words: Displacement of [3H]-LSD from human recombinant 5-HT7 receptor expressed in stable HEK cells at 10 uM after 90 mins by microbeta scintillation counting method relative to control. The format is cell-based. In short, it runs like this: (§2)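 Radioligand binding run by the NIMH Psychoactive Drug Screening Program. […] Otherwise Ki comes from sigmoidal curve fits of triplicate measurements in a single experiment, or is averaged over repeated experiments each run in triplicate.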
Sequence of 5-hydroxytryptamine receptor 7 (P34969 whole entry): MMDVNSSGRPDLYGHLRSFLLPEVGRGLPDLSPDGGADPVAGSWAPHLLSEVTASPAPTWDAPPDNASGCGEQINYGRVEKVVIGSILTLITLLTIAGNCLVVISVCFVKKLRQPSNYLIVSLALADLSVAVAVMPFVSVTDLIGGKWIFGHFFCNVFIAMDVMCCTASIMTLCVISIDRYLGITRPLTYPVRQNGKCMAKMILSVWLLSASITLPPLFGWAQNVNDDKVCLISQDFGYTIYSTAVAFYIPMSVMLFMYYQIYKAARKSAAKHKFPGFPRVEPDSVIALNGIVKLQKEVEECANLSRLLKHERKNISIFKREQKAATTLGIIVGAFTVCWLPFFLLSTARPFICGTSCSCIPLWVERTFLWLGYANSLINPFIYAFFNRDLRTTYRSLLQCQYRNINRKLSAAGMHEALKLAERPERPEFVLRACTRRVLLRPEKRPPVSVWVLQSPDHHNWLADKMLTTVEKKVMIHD

For assay [4], the target named is T3, Alpha-2C adrenergic receptor (Homo sapiens) (UniProt P18825).
T3 sequence (whole entry): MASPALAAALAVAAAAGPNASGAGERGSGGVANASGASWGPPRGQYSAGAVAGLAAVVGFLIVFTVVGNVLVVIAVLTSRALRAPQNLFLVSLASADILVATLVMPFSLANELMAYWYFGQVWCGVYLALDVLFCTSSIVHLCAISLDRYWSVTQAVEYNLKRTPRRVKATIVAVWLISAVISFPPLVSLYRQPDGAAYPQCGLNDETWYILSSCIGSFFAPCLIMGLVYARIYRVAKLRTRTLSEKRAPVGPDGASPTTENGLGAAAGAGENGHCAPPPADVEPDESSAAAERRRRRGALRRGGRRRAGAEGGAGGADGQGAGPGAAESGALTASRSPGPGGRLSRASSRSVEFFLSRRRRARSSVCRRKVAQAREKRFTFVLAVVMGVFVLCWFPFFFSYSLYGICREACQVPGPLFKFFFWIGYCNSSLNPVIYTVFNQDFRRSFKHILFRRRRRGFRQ
In words: Displacement of [3H]-Rauwolscine from human recombinant adrenergic Alpha2C receptor expressed in stable MDCK cells at 10 uM after 90 mins by microbeta scintillation counting method relative to control. In kind it is cell-based.

In assay [5] the target is Beta-1 adrenergic receptor (Homo sapiens, UniProt P08588). In words: Displacement of [125I]-pindolol from human recombinant adrenergic Beta1 receptor expressed in Flp-In CHO cells at 10 uM after 90 mins by microbeta scintillation counting method relative to control. The format is cell-based. In a few lines:
as §2

Assay [6] deals with 5-hydroxytryptamine receptor 2A (Homo sapiens, UniProt P28223). The assay can be described thus: Displacement of [3H]-Ketanserin from human recombinant 5-HT2A receptor transiently expressed in HEKT cells at 10 uM after 90 mins by microbeta scintillation counting method relative to control. The format is cell-based. In short, it runs like this:
as §2

The next assay addresses D(1B) dopamine receptor (Homo sapiens, UniProt P21918). The assay can be described thus: Displacement of [3H]-SCH23390 from human recombinant dopamine D5 receptor expressed in HEKT cells at 10 uM after 90 mins by microbeta scintillation counting method relative to control. In kind it is cell-based.
Assay [7] concerns the target Kappa-type opioid receptor (Homo sapiens, UniProt P41145). The assay can be described thus: Displacement of [3H]-U69593 from human recombinant KOR receptor expressed in stable HEK cells at 10 uM after 90 mins by microbeta scintillation counting method relative to control. In kind it is cell-based.
Assay [8] concerns the target Alpha-2B adrenergic receptor (Homo sapiens) (UniProt P18089). In words: Displacement of [3H]-Rauwolscine from human recombinant adrenergic Alpha2B receptor expressed in HEKT cells at 10 uM after 90 mins by microbeta scintillation counting method relative to control. In kind it is cell-based.
Assay [9] deals with Sodium-dependent dopamine transporter (Homo sapiens, UniProt Q01959). The assay can be described thus: Displacement of [3H]-Win35428 from human recombinant DAT receptor expressed in stable HEK cells at 10 uM after 90 mins by microbeta scintillation counting method relative to control. The format is cell-based.
Sequence of Sodium-dependent dopamine transporter (Q01959 whole entry): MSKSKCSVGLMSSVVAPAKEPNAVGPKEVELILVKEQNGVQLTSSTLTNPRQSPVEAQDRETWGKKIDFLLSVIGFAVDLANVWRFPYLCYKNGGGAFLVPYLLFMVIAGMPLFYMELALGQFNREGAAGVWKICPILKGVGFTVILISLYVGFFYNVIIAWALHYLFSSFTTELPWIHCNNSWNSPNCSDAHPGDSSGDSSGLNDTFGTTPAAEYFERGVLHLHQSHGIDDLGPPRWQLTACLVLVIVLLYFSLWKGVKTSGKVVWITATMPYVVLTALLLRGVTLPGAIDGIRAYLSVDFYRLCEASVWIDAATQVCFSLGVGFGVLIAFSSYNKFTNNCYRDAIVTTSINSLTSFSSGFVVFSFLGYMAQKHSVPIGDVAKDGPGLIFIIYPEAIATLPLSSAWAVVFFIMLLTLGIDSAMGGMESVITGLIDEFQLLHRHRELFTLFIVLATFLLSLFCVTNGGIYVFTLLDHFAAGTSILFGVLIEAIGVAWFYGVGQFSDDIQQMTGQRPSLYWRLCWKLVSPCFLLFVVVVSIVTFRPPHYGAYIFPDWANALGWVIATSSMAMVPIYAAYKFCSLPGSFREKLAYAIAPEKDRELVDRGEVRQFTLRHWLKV
The target in assay [10] is T1, Histamine H1 receptor. The assay can be described thus: Displacement of [3H]-Pyrilamine from human recombinant histamine H1 receptor expressed in stable HEK cells at 10 uM after 90 mins by microbeta scintillation counting method relative to control. The format is cell-based.
The target of a further assay is Mu-type opioid receptor (Homo sapiens, UniProt P35372). In words: Displacement of [3H]-DAMGO from human recombinant MOR receptor expressed in stable HEK cells at 10 uM after 90 mins by microbeta scintillation counting method relative to control. In kind it is cell-based. In short, it runs like this: as §2
Sequence of Mu-type opioid receptor (P35372 whole entry): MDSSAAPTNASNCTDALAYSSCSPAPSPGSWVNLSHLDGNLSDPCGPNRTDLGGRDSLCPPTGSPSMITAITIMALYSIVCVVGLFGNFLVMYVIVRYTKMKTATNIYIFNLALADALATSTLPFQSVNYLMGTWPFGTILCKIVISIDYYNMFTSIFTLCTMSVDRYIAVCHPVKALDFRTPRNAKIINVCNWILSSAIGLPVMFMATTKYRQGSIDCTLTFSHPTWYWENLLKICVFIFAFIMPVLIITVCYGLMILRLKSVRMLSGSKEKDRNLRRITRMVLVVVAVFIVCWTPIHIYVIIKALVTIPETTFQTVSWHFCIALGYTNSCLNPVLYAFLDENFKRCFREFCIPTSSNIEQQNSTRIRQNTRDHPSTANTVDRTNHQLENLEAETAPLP
Assay [11] deals with Alpha-2A adrenergic receptor (Homo sapiens) (UniProt P08913). The assay can be described thus: Displacement of [3H]-Rauwolscine from human recombinant adrenergic Alpha2A receptor expressed in stable MDCK cells at 10 uM after 90 mins by microbeta scintillation counting method relative to control. The format is cell-based.
Sequence of Alpha-2A adrenergic receptor (Homo sapiens) (P08913 whole entry): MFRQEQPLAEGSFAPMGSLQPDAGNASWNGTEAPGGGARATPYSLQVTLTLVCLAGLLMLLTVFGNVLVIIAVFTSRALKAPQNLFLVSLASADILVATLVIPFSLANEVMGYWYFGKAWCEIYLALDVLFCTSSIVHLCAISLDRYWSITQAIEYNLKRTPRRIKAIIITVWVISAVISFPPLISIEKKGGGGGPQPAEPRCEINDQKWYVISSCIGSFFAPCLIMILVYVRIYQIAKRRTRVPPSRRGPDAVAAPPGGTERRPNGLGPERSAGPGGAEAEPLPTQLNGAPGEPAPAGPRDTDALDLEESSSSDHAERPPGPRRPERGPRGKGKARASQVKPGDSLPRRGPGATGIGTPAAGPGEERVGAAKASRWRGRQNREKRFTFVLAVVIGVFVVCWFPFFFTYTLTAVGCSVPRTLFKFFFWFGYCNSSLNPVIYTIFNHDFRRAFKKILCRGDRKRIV
For assay [12], the species on record is Homo sapiens. In words: Selectivity index, ratio of Ki for human recombinant adrenergic Alpha2B receptor to Ki for human recombinant sigma1 receptor. In a few lines:
(§3)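 Both Ki values in each ratio come from NIMH Psychoactive Drug Screening Program radioligand binding. […] Other targets were given full binding curves, measured in triplicate, and Ki was taken from a sigmoidal curve fit. Some values were repeated in duplicate or triplicate independent experiments.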

The next assay relates to 661W. The assay can be described thus: Cytoprotective activity in mouse 661W cells assessed as reduction in tBHP-induced ROS level at 10 to 30 uM after 2 hrs by […] fluorescent microscopic analysis. The format is functional, cell-based. In a few lines: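 661W cells seeded on coverslips for 18 h, then exposed 2 h to 55 μM tBHP with or without test agent or (+)-pentazocine. ROS are detected with CellROX green dye by epifluorescence, with DAPI marking nuclei. Fluorescence intensity is quantified as mean ± SD from three independent experiments, each run in duplicate.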

The species named for assay [13] is Homo sapiens. In words: Selectivity index, ratio of Ki for human recombinant dopamine D3 receptor to Ki for human recombinant sigma1 receptor. In a few lines: as §3
Assay [14] is filed under the species Homo sapiens. In words: Selectivity index, ratio of Ki for human recombinant adrenergic Beta2 receptor to Ki for human recombinant sigma1 receptor. In short, it runs like this:
as §3

The species entered for assay [15] is Homo sapiens. The assay can be described thus: Selectivity index, ratio of Ki for human recombinant 5-HT1A to Ki for human recombinant sigma1 receptor.

Sequence of D(1B) dopamine receptor (P21918 whole entry): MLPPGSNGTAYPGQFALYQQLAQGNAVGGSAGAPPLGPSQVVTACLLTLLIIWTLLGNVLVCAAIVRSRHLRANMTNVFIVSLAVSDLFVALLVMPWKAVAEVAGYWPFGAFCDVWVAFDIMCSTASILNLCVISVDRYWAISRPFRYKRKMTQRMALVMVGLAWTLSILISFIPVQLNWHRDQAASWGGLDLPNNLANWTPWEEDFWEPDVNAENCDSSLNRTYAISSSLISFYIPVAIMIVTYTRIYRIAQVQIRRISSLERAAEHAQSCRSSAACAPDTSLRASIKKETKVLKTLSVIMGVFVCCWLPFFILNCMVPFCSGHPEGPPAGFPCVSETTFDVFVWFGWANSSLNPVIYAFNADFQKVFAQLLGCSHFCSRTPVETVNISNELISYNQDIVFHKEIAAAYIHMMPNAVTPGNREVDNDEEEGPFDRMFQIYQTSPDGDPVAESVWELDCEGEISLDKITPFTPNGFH
T1 sequence (P35367 whole entry): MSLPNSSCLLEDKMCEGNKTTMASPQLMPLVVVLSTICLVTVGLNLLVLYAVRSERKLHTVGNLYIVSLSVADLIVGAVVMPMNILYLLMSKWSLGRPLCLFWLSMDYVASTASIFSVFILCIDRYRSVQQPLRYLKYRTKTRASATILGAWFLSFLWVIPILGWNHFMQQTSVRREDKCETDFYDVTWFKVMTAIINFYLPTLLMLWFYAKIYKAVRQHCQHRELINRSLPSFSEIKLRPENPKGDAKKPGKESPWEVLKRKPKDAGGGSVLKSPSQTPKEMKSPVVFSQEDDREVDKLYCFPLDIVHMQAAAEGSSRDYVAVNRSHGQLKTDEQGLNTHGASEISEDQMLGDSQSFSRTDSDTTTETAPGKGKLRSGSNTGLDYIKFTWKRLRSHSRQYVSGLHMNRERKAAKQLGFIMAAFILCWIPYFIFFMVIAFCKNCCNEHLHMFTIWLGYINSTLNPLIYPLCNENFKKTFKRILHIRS
Sequence of Beta-1 adrenergic receptor (P08588 whole entry, looked up): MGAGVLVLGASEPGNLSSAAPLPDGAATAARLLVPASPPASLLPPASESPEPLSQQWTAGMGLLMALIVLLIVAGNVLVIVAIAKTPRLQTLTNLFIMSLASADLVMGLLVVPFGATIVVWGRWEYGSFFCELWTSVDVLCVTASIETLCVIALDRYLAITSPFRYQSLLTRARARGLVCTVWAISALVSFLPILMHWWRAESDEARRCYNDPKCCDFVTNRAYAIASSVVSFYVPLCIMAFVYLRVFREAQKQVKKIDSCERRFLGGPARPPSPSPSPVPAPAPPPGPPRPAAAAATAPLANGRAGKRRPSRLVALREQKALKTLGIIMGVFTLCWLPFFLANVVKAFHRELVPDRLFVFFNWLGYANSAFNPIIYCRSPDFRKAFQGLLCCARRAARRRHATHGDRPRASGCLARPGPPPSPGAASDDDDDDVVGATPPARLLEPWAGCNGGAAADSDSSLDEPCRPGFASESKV
Sequence of Alpha-2B adrenergic receptor (Homo sapiens) (P18089 whole entry): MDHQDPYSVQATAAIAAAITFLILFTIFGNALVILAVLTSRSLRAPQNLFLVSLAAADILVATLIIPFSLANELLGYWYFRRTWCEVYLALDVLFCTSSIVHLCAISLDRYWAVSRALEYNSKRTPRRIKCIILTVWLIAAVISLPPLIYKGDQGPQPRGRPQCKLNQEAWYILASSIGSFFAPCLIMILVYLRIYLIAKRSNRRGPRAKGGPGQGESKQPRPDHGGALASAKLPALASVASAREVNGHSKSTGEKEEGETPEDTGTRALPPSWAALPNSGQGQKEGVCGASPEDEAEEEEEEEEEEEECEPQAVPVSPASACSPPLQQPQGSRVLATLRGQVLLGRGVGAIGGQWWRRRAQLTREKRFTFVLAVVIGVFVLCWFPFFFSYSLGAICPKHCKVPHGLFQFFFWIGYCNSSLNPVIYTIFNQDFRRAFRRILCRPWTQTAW
Sequence of Kappa-type opioid receptor (P41145 whole entry): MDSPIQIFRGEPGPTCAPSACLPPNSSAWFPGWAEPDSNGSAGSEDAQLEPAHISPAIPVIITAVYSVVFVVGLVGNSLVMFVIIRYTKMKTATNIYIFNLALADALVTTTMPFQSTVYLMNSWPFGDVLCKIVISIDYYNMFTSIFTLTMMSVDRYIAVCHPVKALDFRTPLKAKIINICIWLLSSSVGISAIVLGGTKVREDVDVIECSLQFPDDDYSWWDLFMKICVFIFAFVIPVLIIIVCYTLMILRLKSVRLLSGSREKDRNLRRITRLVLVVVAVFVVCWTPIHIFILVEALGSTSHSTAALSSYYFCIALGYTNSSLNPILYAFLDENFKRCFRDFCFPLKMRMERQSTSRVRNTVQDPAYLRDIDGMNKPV
Sequence of 5-hydroxytryptamine receptor 2A (P28223 whole entry): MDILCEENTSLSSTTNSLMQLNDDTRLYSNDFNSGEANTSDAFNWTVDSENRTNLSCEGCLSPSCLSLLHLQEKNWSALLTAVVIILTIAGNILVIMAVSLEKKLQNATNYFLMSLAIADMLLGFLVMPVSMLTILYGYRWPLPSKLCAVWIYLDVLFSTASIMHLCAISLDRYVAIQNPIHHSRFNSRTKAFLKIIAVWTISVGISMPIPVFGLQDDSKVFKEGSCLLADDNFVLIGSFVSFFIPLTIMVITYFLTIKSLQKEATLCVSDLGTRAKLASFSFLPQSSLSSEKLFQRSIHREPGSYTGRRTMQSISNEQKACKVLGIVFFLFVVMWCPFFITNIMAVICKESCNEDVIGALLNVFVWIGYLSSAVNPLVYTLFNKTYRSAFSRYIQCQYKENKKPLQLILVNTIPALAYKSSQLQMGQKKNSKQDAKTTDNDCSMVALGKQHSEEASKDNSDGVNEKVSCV

`CC[C@H]1c2cc(OC)ccc2CC[C@@]1(C)N` (racemic): the inhibitory constant (Ki) – broadly, a measure of affinity in units of concentration, obtained from inhibition or displacement – on Histamine H1 receptor [1] is 3.16 µM; in [2], > 10 µM. In addition, the inhibition (in [3]; in assay [4]; in [5]; in assay [6]; on D(1B) dopamine receptor) was < 50% in each case.

With `C[C@@]12CN(c3ccccc3)c3ccccc3[C@@H]1CCN2` (racemic), the figures for the inhibitory constant (Ki) (on Histamine H1 receptor [1]; in assay [2]) were > 10 µM and 1 µM, respectively.

As for `CC[C@H]1c2cc(C)ccc2OC[C@@]1(C)N` (racemic), the Ki (at Histamine H1 receptor [1]; in assay [2]) was > 10 µM in each case. Besides, the inhibition (in assay [7]; in assay [8]; in assay [3]; in [4]; in assay [9]; on Histamine H1 receptor [10]) was < 50% in each case. Moreover, the inhibition (in assay [5]; at Mu-type opioid receptor; in assay [6]; in [11]; at D(1B) dopamine receptor) was < 50% in each case.

`CC[C@H]1c2ccccc2N(c2ccccc2)C[C@@]1(C)N` (racemic): the Ki (at Histamine H1 receptor [1]; in assay [2]) was > 10 µM throughout.

Turning to `COc1cc(OC)c2c(c1)OC[C@@]1(C)NCC[C@@H]21` (racemic), the Ratio Ki in the assay filed under Homo sapiens [12], in the assay listed under Homo sapiens [13], in the assay listed under Homo sapiens [14] and in the assay filed under Homo sapiens [15] was > 20 throughout. Moreover, the inhibition – broadly, the percentage by which the read-out fell short of the control – in the assay on 661W was “Active”. In addition, the Ki (on Histamine H1 receptor [1]; in [2]) was > 10 µM in each case. The inhibition (in assay [7]; in assay [8]; in assay [4]; in assay [9]; on Histamine H1 receptor [10]; on Mu-type opioid receptor) was < 50% each time. In addition, at D(1B) dopamine receptor, the inhibition is < 50%.
